For assay [1], the system named is Human immunodeficiency virus 1. In words: Antiviral activity against Human immunodeficiency virus 1 clade A isolated from HIV-AIDS patient. It is filed as functional, organism-based.
Assay [2] concerns Human immunodeficiency virus 1. Kind of assay: Antiviral activity against multidrug resistant Human immunodeficiency virus 1 MDRC4. It is filed as functional, organism-based.
Assay [3] concerns Human immunodeficiency virus 1. Kind of assay: Antiviral activity against Human immunodeficiency virus 1 clade B isolated from HIV-AIDS patient. It counts as functional, organism-based.
Assay [4] deals with Human immunodeficiency virus 1. In words: Antiviral activity against multidrug resistant Human immunodeficiency virus 1 harboring protease M46I, I54V, V82A and L90M mutant. It counts as functional, organism-based. The method, boiled down:
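Drug susceptibility assay run by an outside contract lab. Panel: patient-derived wild-type HIV-1 clades A, B and C; MDR1 carrying protease M46I, I54V, V82A, L90M; MDR control MDRC4; and an NL4-3-derived clade B wild-type control (CNDO). The PR/RT regions of these strains were sequenced and deposited.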

The subject of assay [5] is Human immunodeficiency virus 1. In words: Antiviral activity against Human immunodeficiency virus 1 clade C isolated from HIV-AIDS patient. It counts as functional, organism-based.
For assay [6], the system named is Human immunodeficiency virus 1. Kind of assay: Antiviral activity against wild type Human immunodeficiency virus 1. It is filed as functional, organism-based.
Assay [7] addresses Protease (Human immunodeficiency virus 1, UniProt Q9YQ12). Kind of assay: Inhibition of wild type HIV1 protease by FRET.

Chain of Protease (Q9YQ12 whole entry): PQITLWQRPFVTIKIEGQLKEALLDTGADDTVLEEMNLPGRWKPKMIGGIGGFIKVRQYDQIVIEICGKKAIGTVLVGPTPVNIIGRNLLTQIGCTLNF

Broadly, the EC50 is the concentration that produces a half-maximal response. Take `CC(C)CN(C[C@@H](O)[C@H](Cc1ccccc1)NC(=O)[C@@H]1CN(c2ccccc2)C(=O)O1)S(=O)(=O)c1ccc2ncsc2c1`: the EC50 in assay [1] was determined as 29.8 nM; in assay [2], 123 nM; in assay [3], 14.1 nM; in assay [4] it was 113 nM; in assay [5], 40.9 nM; in assay [6] it was 21.5 nM.
For orientation: Ki means a dissociation constant, usually derived from enzyme kinetics or from competition with a known ligand. Low values mean higher affinity, high ones lower affinity. Regarding `CC(C)CN(C[C@@H](O)[C@H](Cc1ccccc1)NC(=O)[C@@H]1CN(c2ccccc2)C(=O)O1)S(=O)(=O)c1ccc(CO)cc1`, the affinity in assay [7], expressed as Ki, was 0.252 nM.
Take `CC(C)CN(C[C@@H](O)[C@H](Cc1ccccc1)NC(=O)[C@@H]1CN(c2ccc(F)cc2F)C(=O)O1)S(=O)(=O)c1ccc(N)cc1`: the inhibition constant (Ki) in assay [7] worked out at 0.385 nM.
Compound `CC(C)CN(C[C@@H](O)[C@H](Cc1ccccc1)NC(=O)[C@@H]1CN(c2ccc(F)cc2F)C(=O)O1)S(=O)(=O)c1ccc2c(c1)OCO2` showed a Ki in assay [7] of 0.347 nM.
In assay [7], `CC(C)CN(C[C@@H](O)[C@H](Cc1ccccc1)NC(=O)[C@@H]1CN(c2ccc(F)cc2F)C(=O)O1)S(=O)(=O)c1ccc(CO)cc1` yielded a Ki of 0.212 nM.
With `CC(C)CN(C[C@@H](O)[C@H](Cc1ccccc1)NC(=O)[C@@H]1CN(c2ccc(F)cc2)C(=O)O1)S(=O)(=O)c1ccc(N)cc1`, the affinity in assay [7], expressed as Ki, was 0.448 nM.
With `CC(=O)c1ccc(N2C[C@@H](C(=O)N[C@@H](Cc3ccccc3)[C@H](O)CN(CC(C)C)S(=O)(=O)c3ccc(CO)cc3)OC2=O)cc1`, in assay [7], the inhibition constant Ki was 0.317 nM.
In assay [7], `CC(C)CN(C[C@@H](O)[C@H](Cc1ccccc1)NC(=O)[C@@H]1CN(c2cccc(F)c2)C(=O)O1)S(=O)(=O)c1ccc(CO)cc1` displayed an inhibitory constant (Ki) of 0.319 nM.
The compound `CC(C)CN(C[C@@H](O)[C@H](Cc1ccccc1)NC(=O)[C@@H]1CN(c2ccc(F)c(F)c2)C(=O)O1)S(=O)(=O)c1ccc(CO)cc1` displayed an inhibition constant Ki in assay [7] of 0.33 nM.
Take `CC(C)CN(C[C@@H](O)[C@H](Cc1ccccc1)NC(=O)[C@@H]1CN(c2cccc(C(F)(F)F)c2)C(=O)O1)S(=O)(=O)c1ccc2ncsc2c1`: the EC50 came out at 16.1 nM in assay [1]; 53.4 nM in assay [2]; 9.9 nM in assay [3]; 57.6 nM in assay [4]; 32.5 nM in assay [5]; 13.5 nM in assay [6].
For `CC(C)CN(C[C@@H](O)[C@H](Cc1ccccc1)NC(=O)[C@@H]1CN(c2cccc(OC(F)(F)F)c2)C(=O)O1)S(=O)(=O)c1ccc2ncsc2c1`, the concentration giving a half-maximal response (EC50) in assay [1] was determined as 32.5 nM; in assay [2] it was 111 nM; in assay [3], 12.7 nM; in assay [4], 104 nM; in assay [5], 57.8 nM; in assay [6], 22.1 nM.
Regarding `CC(=O)c1cccc(N2C[C@@H](C(=O)N[C@@H](Cc3ccccc3)[C@H](O)CN(CC(C)C)S(=O)(=O)c3ccc4ncsc4c3)OC2=O)c1`, the half-maximal effective concentration (EC50) amounted to 9.7 nM in assay [1]; 34.7 nM in assay [2]; 4.2 nM in assay [3]; 32.3 nM in assay [4]; 10.1 nM in assay [5]; 6.5 nM in assay [6].
As for `CC(=O)c1cccc(N2C[C@@H](C(=O)N[C@@H](Cc3ccccc3)[C@H](O)CN(CC(C)C)S(=O)(=O)c3ccc(CO)cc3)OC2=O)c1`, the inhibition constant Ki in assay [7] was found to be 0.236 nM.
As for `COc1ccc(S(=O)(=O)N(CC(C)C)C[C@@H](O)[C@H](Cc2ccccc2)NC(=O)[C@@H]2CN(c3cccc(S(C)(=O)=O)c3)C(=O)O2)cc1`, the EC50 is 7.3 nM in assay [1]; 18.6 nM in assay [2]; 4.7 nM in assay [3]; 14.4 nM in assay [4]; 9.6 nM in assay [5]; 5.5 nM in assay [6].
In the case of `CC(C)CN(C[C@@H](O)[C@H](Cc1ccccc1)NC(=O)[C@@H]1CN(c2cccc(S(C)(=O)=O)c2)C(=O)O1)S(=O)(=O)c1ccc2c(c1)OCO2`, the EC50 was 7.8 nM in assay [1]; 12.1 nM in assay [2]; 3.5 nM in assay [3]; 13.6 nM in assay [4]; 7.6 nM in assay [5]; 4 nM in assay [6].
As to `CC(C)CN(C[C@@H](O)[C@H](Cc1ccccc1)NC(=O)[C@@H]1CN(c2cccc(S(C)(=O)=O)c2)C(=O)O1)S(=O)(=O)c1ccc2ncsc2c1`, the concentration giving a half-maximal response (EC50) in assay [1] is 4.1 nM; in assay [2], 10.5 nM; in assay [3], 3.5 nM; in assay [4], 9.4 nM; in assay [5], 5.7 nM; in assay [6], 5 nM.
Turning to `CC(C)CN(C[C@@H](O)[C@H](Cc1ccccc1)NC(=O)[C@@H]1CN(c2cccc([N+](=O)[O-])c2)C(=O)O1)S(=O)(=O)c1ccc2ncsc2c1`, the EC50 in assay [1] amounted to 11.5 nM; in assay [2], 37.7 nM; in assay [3] it was 5.7 nM; in assay [4] it was 33.8 nM; in assay [5] it was 16.3 nM; in assay [6], 7.3 nM.
Consider `COc1ccc(S(=O)(=O)N(CC(C)C)C[C@@H](O)[C@H](Cc2ccccc2)NC(=O)[C@@H]2CN(c3cccc(N)c3)C(=O)O2)cc1`, for which the 50% effective concentration (EC50) in assay [1] is 8.5 nM; in assay [2], 36.4 nM; in assay [3] it was 3 nM; in assay [4], 19 nM; in assay [5], 9.4 nM; in assay [6], 4 nM.
On to `CC(C)CN(C[C@@H](O)[C@H](Cc1ccccc1)NC(=O)[C@@H]1CN(c2cccc(N)c2)C(=O)O1)S(=O)(=O)c1ccc2c(c1)OCO2`, for which the concentration giving a half-maximal response (EC50) in assay [1] is 6.1 nM; in assay [2] it was 35.4 nM; in assay [3], 2.8 nM; in assay [4] it was 27.9 nM; in assay [5], 12.3 nM; in assay [6], 7.1 nM.
As for `CC(C)CN(C[C@@H](O)[C@H](Cc1ccccc1)NC(=O)[C@@H]1CN(c2cccc(N)c2)C(=O)O1)S(=O)(=O)c1ccc2ncsc2c1`, the EC50 came to 2.6 nM in assay [1]; 14.6 nM in assay [2]; 1.3 nM in assay [3]; 11.9 nM in assay [4]; 2.5 nM in assay [5]; 1.7 nM in assay [6].
As for `CC(=O)Nc1cccc(N2C[C@@H](C(=O)N[C@@H](Cc3ccccc3)[C@H](O)CN(CC(C)C)S(=O)(=O)c3ccc4c(c3)OCO4)OC2=O)c1`, the concentration giving a half-maximal response (EC50) stood at 9 nM in assay [1]; 46.9 nM in assay [2]; 6.3 nM in assay [3]; 41.9 nM in assay [4]; 21.1 nM in assay [5]; 10.9 nM in assay [6].
With `CC(=O)Nc1cccc(N2C[C@@H](C(=O)N[C@@H](Cc3ccccc3)[C@H](O)CN(CC(C)C)S(=O)(=O)c3ccc4ncsc4c3)OC2=O)c1`, the EC50 in assay [1] stood at 10.1 nM; in assay [2], 29.5 nM; in assay [3], 7.7 nM; in assay [4], 25.4 nM; in assay [5], 9.5 nM; in assay [6] it was 5.8 nM.
Turning to `COC(=O)Nc1cccc(N2C[C@@H](C(=O)N[C@@H](Cc3ccccc3)[C@H](O)CN(CC(C)C)S(=O)(=O)c3ccc4ncsc4c3)OC2=O)c1`, the concentration giving a half-maximal response (EC50) came out at 2.4 nM in assay [1]; 13 nM in assay [2]; 1.6 nM in assay [3]; 10.8 nM in assay [4]; 3 nM in assay [5]; 1.2 nM in assay [6].
Turning to `CC(C)CN(C[C@@H](O)[C@H](Cc1ccccc1)NC(=O)O[C@H]1CO[C@H]2OCC[C@H]21)S(=O)(=O)c1ccc(N)cc1`, the concentration giving a half-maximal response (EC50) in assay [1] stood at 0.6 nM; in assay [3] it was 0.4 nM; in assay [4] it was 0.5 nM; in assay [5], 0.4 nM; in assay [6] it was 0.4 nM.
As for `CC(C)CN(C[C@@H](O)[C@H](Cc1ccccc1)NC(=O)[C@@H]1CN(c2ccccc2)C(=O)O1)S(=O)(=O)c1ccc(N)cc1`, the affinity in assay [7] corresponds to a Ki of 0.53 nM.
In assay [7], `CC(=O)c1cccc(N2C[C@@H](C(=O)N[C@@H](Cc3ccccc3)[C@H](O)CN(CC(C)C)S(=O)(=O)c3ccc4c(c3)OCO4)OC2=O)c1` had an inhibitory constant (Ki) of 0.006 nM.
In the case of `COc1ccc(S(=O)(=O)N(CC(C)C)C[C@@H](O)[C@H](Cc2ccccc2)NC(=O)[C@@H]2CN(c3ccccc3)C(=O)O2)cc1`, the inhibition constant (Ki) in assay [7] was 0.1 nM.

For the origin of these results see ChEMBL document CHEMBL1275377, “Structure-based design, synthesis, and structure-activity relationship studies of HIV-1 protease inhibitors incorporating phenyloxazolidinones” (J Med Chem, 2010).
